Laboratory results reported in ChEMBL document CHEMBL1153528, “Modeling of the aryl hydrocarbon receptor (AhR) ligand binding domain and its utility in virtual ligand screening to predict new AhR ligands” (J Med Chem, 2009).

Assays:
Format in all cases: cell-based
[1] = target: T1, Aryl hydrocarbon receptor (AhR) ligand-binding domain (Mus musculus, UniProt P30561); experiment: Induction of mouse AhR LBD transcriptional activity in mouse hepa1 cells transfected with AhR response element co expressed with XRE after 6 hrs by luciferase reporter gene assay relative to control; conditions: read-out: FC
T1 sequence (P30561 whole entry): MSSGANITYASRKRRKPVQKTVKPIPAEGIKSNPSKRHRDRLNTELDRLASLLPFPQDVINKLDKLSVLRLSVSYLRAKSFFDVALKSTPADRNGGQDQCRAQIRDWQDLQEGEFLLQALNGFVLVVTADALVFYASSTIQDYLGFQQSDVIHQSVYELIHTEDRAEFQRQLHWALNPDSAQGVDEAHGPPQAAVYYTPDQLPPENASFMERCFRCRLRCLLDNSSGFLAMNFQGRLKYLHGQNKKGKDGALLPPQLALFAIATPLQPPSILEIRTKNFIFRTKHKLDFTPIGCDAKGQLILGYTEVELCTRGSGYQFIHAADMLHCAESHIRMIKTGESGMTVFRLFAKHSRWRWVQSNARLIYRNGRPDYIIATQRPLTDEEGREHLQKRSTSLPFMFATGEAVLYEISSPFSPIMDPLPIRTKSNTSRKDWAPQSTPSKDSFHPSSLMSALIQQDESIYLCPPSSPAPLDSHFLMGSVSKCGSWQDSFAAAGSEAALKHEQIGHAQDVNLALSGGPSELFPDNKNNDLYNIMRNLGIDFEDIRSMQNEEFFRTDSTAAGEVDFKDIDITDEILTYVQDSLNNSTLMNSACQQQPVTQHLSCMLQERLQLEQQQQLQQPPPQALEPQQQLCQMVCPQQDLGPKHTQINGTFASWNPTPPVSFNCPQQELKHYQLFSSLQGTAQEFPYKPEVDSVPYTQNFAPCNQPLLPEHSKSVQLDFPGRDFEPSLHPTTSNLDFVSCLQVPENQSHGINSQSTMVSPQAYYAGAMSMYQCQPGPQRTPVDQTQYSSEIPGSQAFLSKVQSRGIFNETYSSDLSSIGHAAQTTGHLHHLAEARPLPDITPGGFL
Method in brief: (§1)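 Mouse Hepa1 cells carrying an AhRE/XRE-luciferase reporter, grown in DMEM/10% FBS with penicillin/streptomycin under 5% CO2. Test agents from DMSO stocks, final 20 µM, were applied for 6 h and reporter activity then measured. Fold activation was graded: ≥8 very strong, >4 strong, […].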

[2] = target: T2, Aryl hydrocarbon receptor (Mus musculus, UniProt P30561); experiment: Induction of mouse AhR LBD transcriptional activity in mouse hepa1 cells transfected with AhR response element co expressed with XRE at 20 uM after 6 hrs by luciferase reporter gene assay in presence of 6-hydroxy-7-methoxyflavone; method in brief: as §1
T2 sequence (P30561 whole entry): T1 sequence (P30561 whole entry)

[3] = target: T2, Aryl hydrocarbon receptor; experiment: Induction of nuclear translocation of AhR from cytosol in mouse Hepa1 cells at 20 uM after 60 mins using DAPI staining by microscopic analysis; conditions: hepa1, 1 h
Method in brief: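 Hepa1 cells given test agents for 60 min, then fixed. They were immunostained for AhR with FITC-labelled secondary antibody and counterstained with DAPI for nuclei. AhR nuclear localization was imaged by fluorescence microscopy.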

[4] = target: T2, Aryl hydrocarbon receptor; experiment: Effect on AhR-mediated CYP1A1 activation in mouse Hepa1c1c12 cells at 20 uM after 18 hrs by Western blot analysis; conditions: in the assay text read “semi-quantitative RT-PCR analysis” for “Western blot analysis”
Method in brief: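 Pair of Hepa1c1c7-derived lines: C12 (much reduced AhR) and C12 re-expressing WT AhR. Cells in DMEM/10% FBS with antibiotics under 5% CO2 were given 20 µM for 18 h, vehicle 0.1% DMSO, TCDD 1 nM as reference. Target genes (CYP1A1, NADPH-QO) assessed by semi-quantitative RT-PCR with GAPDH control. AhR shown by blot of 30 µg whole-cell lysate.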

Row | Structure (SMILES) | fold induction at 6 h [1] | Activity [2] | Activity [3] | Activity [4]
1 | Cc1ccc2oc(-c3ccccc3)c(O)c(=O)c2c1 | 2.5 | – | – | –
2 | COc1cc(O)c2c(=O)cc(-c3ccccc3)oc2c1 [TECHTOCHRYSIN] | 11.3 | Not Active | Active | Active
3 | Clc1cc2c(cc1Cl)Oc1cc(Cl)c(Cl)cc1O2 [2,3,7,8-TETRACHLORODIBENZO-P-DIOXIN] | 21 | – | – | –
4 | O=c1cc(-c2ccccc2O)oc2c(O)c(O)ccc12 | 2.8 | – | – | –
5 | Cc1ccc2oc(-c3ccccc3)cc(=O)c2c1 [6-METHYLFLAVONE] | 4.8 | – | – | –
6 | COc1ccc2c(=O)c(-c3ccccc3)coc2c1 | 2.7 | – | – | –
7 | O=C1CC(c2ccccc2)Oc2cc(O)cc(O)c21 (single isomer, unassigned) [PINOCEMBRIN] | 8 | – | Active | Active
